From ChEMBL document CHEMBL3112476, “Inhibition of IκB kinase-β and IκB kinase-α by heterocyclic adamantyl arotinoids” (Bioorg Med Chem, 2014)

Legend:
[1] = target: T1, Retinoic acid receptor alpha (Homo sapiens) (UniProt P10276); experiment: Antagonist activity at Gal4-fused RARalpha (unknown origin) transfected in HEK293 cells assessed as ATRA-induced transcriptional activity at 4 uM by luciferase/beta-galactosidase reporter gene assay relative to ATRA-treated control; format: cell-based; parameters: scale not given: the % may be the effect or the level left
T1 sequence (whole entry): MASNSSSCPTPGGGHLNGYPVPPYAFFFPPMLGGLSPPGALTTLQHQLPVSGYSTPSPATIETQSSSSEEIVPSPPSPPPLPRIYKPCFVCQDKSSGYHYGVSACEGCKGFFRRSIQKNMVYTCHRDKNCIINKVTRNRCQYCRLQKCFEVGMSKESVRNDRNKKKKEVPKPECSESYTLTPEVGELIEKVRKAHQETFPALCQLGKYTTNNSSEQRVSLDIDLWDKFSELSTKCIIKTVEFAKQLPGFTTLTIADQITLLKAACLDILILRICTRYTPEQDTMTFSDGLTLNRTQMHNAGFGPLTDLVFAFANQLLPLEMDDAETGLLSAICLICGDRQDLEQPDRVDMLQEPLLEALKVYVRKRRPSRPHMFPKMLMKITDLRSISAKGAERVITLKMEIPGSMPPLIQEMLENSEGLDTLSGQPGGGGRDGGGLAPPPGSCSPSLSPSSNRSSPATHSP
Procedure, shortened: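 Same Gal4-RARα HEK-293 UAS-luciferase system, stimulated with 0.1 µM atRA alone or with 4 µM compound (40-fold molar excess); 1 µM UVI2024 served as control antagonist. Background-subtracted luciferase was normalized to β-galactosidase and given as percent of atRA-stimulated cells. Data: 2–3 experiments, triplicate.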

Jurkat = experiment: Induction of apoptosis in human Jurkat cells assessed as activation of DEVDase at 5 uM after 4 hrs by fluorometric assay relative to control; format: functional
Procedure, shortened: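 Jurkat cells (20,000/well, 0.5% FBS RPMI) were treated 4 h with 5 µM compound and lysed 15 min in PIPES pH 7 buffer with NP-40, cytochalasin B and protease inhibitors. An equal volume of 2× caspase buffer containing 100 µM Ac-DEVD-AFC was added. AFC fluorescence (ex 390/em 510 nm) was read every 2 min for 1 h at 37 °C; the linear slope was taken as activity, expressed as fold over DMSO control. Data: 2 experiments, triplicate.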

[2] = Cytotoxicity against human Jurkat T cells assessed as cell viability at 4 uM after 24 hrs by CellTiter-Glo assay relative to control; format: functional; conditions: read-out: Activity
Procedure, shortened: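 Jurkat cells in 0.5% FBS RPMI were exposed to 4 µM compound or 0.1% DMSO for 24 h. Viability was read as ATP by CellTiter-Glo luminescence and expressed as percent of solvent control; below 60% counted as cell killing. Data: three experiments, triplicate.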

[3] = target: T2, Inhibitor of nuclear factor kappa-B kinase subunit alpha (Homo sapiens) (UniProt O15111); experiment: Inhibition of recombinant IKKalpha (unknown origin) using ulight-IkappaomegaBalpha as substrate at 20 uM after 2 hrs by LANCE ultra TR-FRET assay relative to control
T2 sequence (whole entry): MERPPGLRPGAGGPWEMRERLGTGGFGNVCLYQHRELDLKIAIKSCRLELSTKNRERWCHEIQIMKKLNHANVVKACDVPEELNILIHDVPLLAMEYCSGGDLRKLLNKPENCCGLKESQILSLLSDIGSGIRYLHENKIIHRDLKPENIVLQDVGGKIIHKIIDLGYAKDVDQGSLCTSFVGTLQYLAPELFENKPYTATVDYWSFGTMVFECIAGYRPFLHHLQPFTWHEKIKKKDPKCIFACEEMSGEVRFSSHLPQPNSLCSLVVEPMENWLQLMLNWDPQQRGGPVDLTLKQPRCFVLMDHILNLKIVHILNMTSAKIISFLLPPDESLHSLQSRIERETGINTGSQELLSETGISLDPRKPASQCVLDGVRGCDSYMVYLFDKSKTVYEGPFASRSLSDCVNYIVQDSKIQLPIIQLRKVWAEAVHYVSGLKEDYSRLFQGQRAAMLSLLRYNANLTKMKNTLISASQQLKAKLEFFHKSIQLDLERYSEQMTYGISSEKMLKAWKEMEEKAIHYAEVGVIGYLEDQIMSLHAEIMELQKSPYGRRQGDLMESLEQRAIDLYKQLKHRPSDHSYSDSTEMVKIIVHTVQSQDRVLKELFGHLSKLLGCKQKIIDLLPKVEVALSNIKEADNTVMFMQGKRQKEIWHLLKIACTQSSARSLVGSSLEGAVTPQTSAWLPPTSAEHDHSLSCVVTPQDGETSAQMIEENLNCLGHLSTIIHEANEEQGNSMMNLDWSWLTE
Procedure, shortened: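 Recombinant IKKα (4 nM), IKKβ (1 nM) or IKKε (2 nM) in 50 mM Hepes pH 7.4, 10 mM MgCl2, 1 mM EGTA, 2 mM DTT, 0.01% Tween-20. Substrate was 50 nM ULight-IκBα (IKKα/β) or ULight-rpS6 (IKKε); ATP was 1.25 µM (α/β) or 5 µM (ε). Compound was tested at 20 µM. Incubation was 1 h (IKKβ) or 2 h (IKKα/ε) at room temperature, stopped with 20 mM EDTA plus 2 nM Eu-anti-phospho antibody, then TR-FRET 665/615 nm. Results are percent inhibition versus solvent; 3–4 experiments, triplicate.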

[4] = target: T3, Inhibitor of nuclear factor kappa-B kinase subunit beta (Homo sapiens) (UniProt O14920); experiment: Inhibition of recombinant IKKbeta (unknown origin) using ulight-IkappaomegaBalpha as substrate at 20 uM after 1 hr by LANCE ultra TR-FRET assay relative to control
T3 sequence (whole entry): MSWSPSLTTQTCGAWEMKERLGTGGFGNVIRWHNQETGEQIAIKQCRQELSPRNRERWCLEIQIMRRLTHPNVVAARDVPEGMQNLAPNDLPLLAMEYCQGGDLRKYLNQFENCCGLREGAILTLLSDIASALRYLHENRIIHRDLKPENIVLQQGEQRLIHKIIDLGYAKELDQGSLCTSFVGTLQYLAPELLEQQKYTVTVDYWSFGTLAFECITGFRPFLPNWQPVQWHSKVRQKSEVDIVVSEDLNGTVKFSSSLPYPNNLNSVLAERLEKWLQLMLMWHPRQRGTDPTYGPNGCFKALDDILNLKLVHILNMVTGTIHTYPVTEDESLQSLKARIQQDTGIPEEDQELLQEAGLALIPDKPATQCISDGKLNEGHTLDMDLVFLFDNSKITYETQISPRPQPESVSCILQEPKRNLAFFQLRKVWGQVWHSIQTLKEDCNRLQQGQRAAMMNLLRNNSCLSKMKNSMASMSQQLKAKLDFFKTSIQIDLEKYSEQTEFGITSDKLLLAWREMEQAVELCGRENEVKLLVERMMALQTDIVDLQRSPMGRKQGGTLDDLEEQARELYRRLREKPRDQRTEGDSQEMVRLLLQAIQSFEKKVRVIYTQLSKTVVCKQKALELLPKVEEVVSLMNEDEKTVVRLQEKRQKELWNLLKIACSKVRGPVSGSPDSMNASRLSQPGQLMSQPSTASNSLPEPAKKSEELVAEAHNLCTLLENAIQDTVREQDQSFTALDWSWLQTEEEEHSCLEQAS

| Activity [1] [%] | inhibition [3] [%] | inhibition [4] [%] | Structure (SMILES) | fold change (FC) (Jurkat) | viability at 4 µM [2] [%] |
| --- | --- | --- | --- | --- | --- |
| 74.1 | 42.3 | 39.8 | COCCOCOc1cc(C)c(-c2ccc(CC(=O)O)cc2Cl)cc1C12CC3CC(CC(C3)C1)C2 | 2.6 | 86.8 |
| 93.2 | 17.9 | 8.2 | COc1nc(/C=C/C(=O)O)cnc1-c1ccc(O)c(C23CC4CC(CC(C4)C2)C3)c1 | 3.1 | 60.9 |
| 78.7 | 4.2 | 1.6 | COCCOCOc1ccc(-c2ncc(/C=C/C(=O)O)nc2OC)cc1C12CC3CC(CC(C3)C1)C2 | 0.2 | 94.9 |
| 79.7 | 26.9 | 4.9 | Cc1cc(O)c(C23CC4CC(CC(C4)C2)C3)cc1-c1ccc(CC(=O)O)cc1Cl | 1.8 | 45.8 |
| 109 | 23.8 | 25.4 | COCCOCOc1ccc(-c2ncc(-c3ccc(C(=O)O)cc3)nc2OC)cc1C12CC3CC(CC(C3)C1)C2 | 2.5 | 91.4 |
| 92.4 | 82.9 | 89.3 | COCCOCOc1ccc(-c2ncc(-c3ccc(C(=O)O)cc3)s2)cc1C12CC3CC(CC(C3)C1)C2 | 9.8 | 74.5 |
| 87.3 | 46.6 | 26.2 | Cc1cc(O)c(C23CC4CC(CC(C4)C2)C3)cc1-c1ncc(/C=C/C(=O)O)s1 | 1.5 | 92.3 |
| 33.2 | 87.9 | 95 | Cc1cc(O)c(C23CC4CC(CC(C4)C2)C3)cc1-c1ncc(-c2ccc(C(=O)O)cc2)s1 | 12.1 | 39 |
| 67.1 | 23.7 | 4.9 | Cc1cc(O)c(C23CC4CC(CC(C4)C2)C3)cc1-c1ccc(/C=C/C(=O)O)cc1Cl | 0.8 | 34.1 |
| 89 | 50.1 | 7.3 | COc1nc(/C=C/C(=O)O)cnc1-c1cc(C23CC4CC(CC(C4)C2)C3)c(O)cc1C | 2.6 | 70.9 |
| 92.4 | 32.8 | 5 | O=C(O)/C=C/c1cnc(-c2ccc(O)c(C34CC5CC(CC(C5)C3)C4)c2)s1 | 0.6 | 92.9 |
| 94.2 | 4.5 | 1.9 | COCCOCOc1ccc(-c2ncc(/C=C/C(=O)O)s2)cc1C12CC3CC(CC(C3)C1)C2 | 0.6 | 103 |
| 75.3 | 29.2 | 12.2 | COCCOCOc1cc(C)c(-c2ncc(/C=C/C(=O)O)s2)cc1C12CC3CC(CC(C3)C1)C2 | 1.6 | 96.1 |
| 82.7 | 33.9 | 79.2 | COCCOCOc1cc(C)c(-c2ccc3cc(C(=O)O)ccc3c2Cl)cc1C12CC3CC(CC(C3)C1)C2 | 12.4 | 33.1 |
| 61.5 | 13.5 | 4.3 | COCCOCOc1cc(C)c(-c2ccc(/C=C/C(=O)O)cc2Cl)cc1C12CC3CC(CC(C3)C1)C2 | 1.3 | 83.7 |
| 95.4 | 78.5 | 83.9 | COc1nc(-c2ccc(C(=O)O)cc2)cnc1-c1ccc(O)c(C23CC4CC(CC(C4)C2)C3)c1 | 42.6 | 14.9 |
| 99.5 | 45.7 | 3.8 | COCCOCOc1cc(C)c(-c2ncc(/C=C/C(=O)O)nc2OC)cc1C12CC3CC(CC(C3)C1)C2 | 0.3 | 96.5 |
| 90 | 87.3 | 96.4 | Cc1cc(O)c(C23CC4CC(CC(C4)C2)C3)cc1-c1ccc2cc(C(=O)O)ccc2c1Cl | 55.8 | 7.7 |
| 66.2 | 85.3 | 94.1 | O=C(O)c1ccc(-c2cnc(-c3ccc(O)c(C45CC6CC(CC(C6)C4)C5)c3)s2)cc1 | 81.4 | 6 |
| 61.6 | 73.3 | 87.7 | COCCOCOc1cc(C)c(-c2ncc(-c3ccc(C(=O)O)cc3)s2)cc1C12CC3CC(CC(C3)C1)C2 | 4.9 | 59.5 |
| 70 | 2.3 | 0 | CC(=O)NCCCOc1cc(/C=C/C(=O)O)ccc1-c1cc(C23CC4CC(CC(C4)C2)C3)c(O)cc1C | 6.3 | 28 |
